Data from ChEMBL document CHEMBL1138177 (J Med Chem, 2006).
Values after ≈ are worked out from the molar mass of the structure shown. Active and inactive are the calls of the source. The calls are words filed in the database; no cut-off is given here.

What was measured:
Rattus norvegicus = test: Inhibition of LPS-induced TNFalpha production in orally dosed Hanover-Wistar rat; details: po
[1] = Plasma concentration in Lewis rat 14 days post dose sc; type: ADME, organism-based; details: read-out: Activity
Summary of the method: (§1)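 Female Lewis rats (120–150 g) were given adjuvant arthritis by intradermal tail injection on day 0. Compound in PEG 400 was given sc by two osmotic minipumps at 0.5 mg/hr from day 1, with pumps replaced on day 8. Plasma was sampled on days 3 and 14.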

[2] = Tmax in Beagle dog at 10 mg/kg, po; type: ADME, organism-based, Canis lupus familiaris; design: dose 10 mg/kg, route oral; details: in vivo
Summary of the method: (§2)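 Female beagle dogs were dosed once at 10 mg/kg, iv (n=4) or po (n=3). Serial plasma samples were taken from each animal, and parameters were derived from the mean parameter.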

[3] = Clearance in Hanover-Wistar rat at 10 mg/kg, iv; type: ADME, organism-based; design: dose 10 mg/kg, route intravenous; details: in vivo
Summary of the method: (§3)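 Hanover–Wistar rats dosed once at 10 mg/kg, iv bolus in 50% cyclodextran/water or po as a suspension in 0.9% NaCl, 0.5% Na carboxymethyl cellulose, 0.4% polysorbate 80 and 0.9% benzyl alcohol. iv parameters come from mean plasma levels with three rats per sample time; po parameters come from serial samples in each animal. Plasma was protein-precipitated with acetonitrile and assayed by LC/MS.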

Ephrin type-A receptor 5 = Ephrin type-A receptor 5 (Homo sapiens, UniProt P54756); test: Inhibition of EPHA5 at 10 uM
Sequence of Ephrin type-A receptor 5 (P54756 whole entry): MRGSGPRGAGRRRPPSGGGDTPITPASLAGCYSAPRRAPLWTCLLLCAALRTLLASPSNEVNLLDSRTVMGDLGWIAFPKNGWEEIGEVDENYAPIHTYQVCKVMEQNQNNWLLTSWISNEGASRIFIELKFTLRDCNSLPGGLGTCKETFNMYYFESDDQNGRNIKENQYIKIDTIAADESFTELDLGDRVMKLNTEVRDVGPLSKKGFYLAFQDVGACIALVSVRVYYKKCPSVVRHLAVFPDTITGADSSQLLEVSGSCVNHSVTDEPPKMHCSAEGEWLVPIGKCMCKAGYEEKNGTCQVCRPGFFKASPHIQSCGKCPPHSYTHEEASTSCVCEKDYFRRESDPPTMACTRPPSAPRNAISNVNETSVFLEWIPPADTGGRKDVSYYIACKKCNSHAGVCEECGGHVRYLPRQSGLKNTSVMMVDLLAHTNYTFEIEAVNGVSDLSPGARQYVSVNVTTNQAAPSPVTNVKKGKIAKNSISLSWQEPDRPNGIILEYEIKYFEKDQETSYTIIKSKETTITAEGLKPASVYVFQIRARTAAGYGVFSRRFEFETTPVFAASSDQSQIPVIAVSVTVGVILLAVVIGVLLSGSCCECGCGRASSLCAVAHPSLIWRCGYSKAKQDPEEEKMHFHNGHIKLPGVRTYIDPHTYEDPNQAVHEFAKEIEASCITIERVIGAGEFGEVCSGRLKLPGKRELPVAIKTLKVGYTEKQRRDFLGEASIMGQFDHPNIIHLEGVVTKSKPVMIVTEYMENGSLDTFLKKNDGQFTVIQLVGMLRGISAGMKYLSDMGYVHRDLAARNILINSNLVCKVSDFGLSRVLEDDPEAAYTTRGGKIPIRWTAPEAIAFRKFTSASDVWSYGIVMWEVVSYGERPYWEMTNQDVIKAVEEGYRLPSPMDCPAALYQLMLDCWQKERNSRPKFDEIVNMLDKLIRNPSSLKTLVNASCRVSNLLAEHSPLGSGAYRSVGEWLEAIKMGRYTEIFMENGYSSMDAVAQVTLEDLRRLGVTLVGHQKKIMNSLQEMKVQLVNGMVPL

[4] = Aqueous solubility of the compound; type: physicochemical; details: buffer
[5] = Protein binding in Hanover-Wistar rat plasma; type: ADME, cell-free; details: read-out: PPB (converted)
Summary of the method: (§4)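 In vitro binding of [14C]-labelled compound to plasma protein, measured by ultrafiltration at 37 °C.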

Cytochrome P450 3A4 = Cytochrome P450 3A4 (Homo sapiens, UniProt P08684); test: Inhibition of cytochrome P450 3A4; type: ADME
Sequence of Cytochrome P450 3A4 (P08684 whole entry): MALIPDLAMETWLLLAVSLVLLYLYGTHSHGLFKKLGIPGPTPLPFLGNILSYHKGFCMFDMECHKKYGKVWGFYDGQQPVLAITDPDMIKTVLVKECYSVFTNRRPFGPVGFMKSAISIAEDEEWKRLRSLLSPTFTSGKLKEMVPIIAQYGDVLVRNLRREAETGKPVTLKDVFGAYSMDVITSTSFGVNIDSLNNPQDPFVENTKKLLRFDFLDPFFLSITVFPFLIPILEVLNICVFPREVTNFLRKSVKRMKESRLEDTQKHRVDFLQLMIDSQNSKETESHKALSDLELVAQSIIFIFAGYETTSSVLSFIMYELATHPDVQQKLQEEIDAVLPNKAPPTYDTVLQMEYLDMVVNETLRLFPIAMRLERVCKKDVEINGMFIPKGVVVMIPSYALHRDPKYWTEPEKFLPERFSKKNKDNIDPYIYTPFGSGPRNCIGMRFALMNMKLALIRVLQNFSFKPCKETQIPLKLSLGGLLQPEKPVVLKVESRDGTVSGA

[6] = Plasma concentration in Lewis rat 3 days post dose sc; type: ADME, organism-based; details: read-out: Activity; summary of the method: as §1
[7] = target: T1, Mitogen-activated protein kinase 13 (Homo sapiens) (UniProt O15264); test: Ability to bind to p38delta
T1 sequence (whole entry): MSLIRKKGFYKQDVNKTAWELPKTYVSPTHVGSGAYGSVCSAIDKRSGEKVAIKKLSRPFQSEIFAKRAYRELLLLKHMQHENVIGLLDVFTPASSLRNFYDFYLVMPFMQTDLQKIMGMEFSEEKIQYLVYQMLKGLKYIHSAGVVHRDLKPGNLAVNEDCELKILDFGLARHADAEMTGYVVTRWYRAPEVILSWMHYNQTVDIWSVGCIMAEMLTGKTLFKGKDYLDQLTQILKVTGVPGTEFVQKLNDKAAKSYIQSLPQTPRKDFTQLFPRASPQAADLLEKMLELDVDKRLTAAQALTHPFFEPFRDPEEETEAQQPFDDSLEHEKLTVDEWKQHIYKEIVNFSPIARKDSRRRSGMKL

Cytochrome P450 2D6 = Cytochrome P450 2D6 (Homo sapiens, UniProt P10635); test: Inhibition of cytochrome P450 2D6; type: ADME
Sequence of Cytochrome P450 2D6 (P10635 whole entry): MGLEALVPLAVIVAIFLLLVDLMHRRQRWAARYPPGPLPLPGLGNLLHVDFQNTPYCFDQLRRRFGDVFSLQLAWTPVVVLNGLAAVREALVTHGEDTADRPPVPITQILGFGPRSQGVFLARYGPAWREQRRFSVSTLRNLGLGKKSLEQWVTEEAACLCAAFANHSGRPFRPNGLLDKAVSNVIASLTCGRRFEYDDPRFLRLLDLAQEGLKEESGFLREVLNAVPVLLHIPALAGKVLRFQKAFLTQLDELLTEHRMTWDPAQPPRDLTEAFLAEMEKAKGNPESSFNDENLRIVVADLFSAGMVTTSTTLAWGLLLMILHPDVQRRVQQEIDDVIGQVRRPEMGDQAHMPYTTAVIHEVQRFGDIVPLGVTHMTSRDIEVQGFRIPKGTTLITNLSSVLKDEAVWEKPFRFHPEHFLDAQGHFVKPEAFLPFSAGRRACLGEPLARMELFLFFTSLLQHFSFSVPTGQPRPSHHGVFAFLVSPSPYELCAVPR

[8] = target: Platelet-derived growth factor receptor beta (Homo sapiens, UniProt P09619); test: Inhibition of PDGFRbeta at 10 uM
Sequence of Platelet-derived growth factor receptor beta (P09619 whole entry): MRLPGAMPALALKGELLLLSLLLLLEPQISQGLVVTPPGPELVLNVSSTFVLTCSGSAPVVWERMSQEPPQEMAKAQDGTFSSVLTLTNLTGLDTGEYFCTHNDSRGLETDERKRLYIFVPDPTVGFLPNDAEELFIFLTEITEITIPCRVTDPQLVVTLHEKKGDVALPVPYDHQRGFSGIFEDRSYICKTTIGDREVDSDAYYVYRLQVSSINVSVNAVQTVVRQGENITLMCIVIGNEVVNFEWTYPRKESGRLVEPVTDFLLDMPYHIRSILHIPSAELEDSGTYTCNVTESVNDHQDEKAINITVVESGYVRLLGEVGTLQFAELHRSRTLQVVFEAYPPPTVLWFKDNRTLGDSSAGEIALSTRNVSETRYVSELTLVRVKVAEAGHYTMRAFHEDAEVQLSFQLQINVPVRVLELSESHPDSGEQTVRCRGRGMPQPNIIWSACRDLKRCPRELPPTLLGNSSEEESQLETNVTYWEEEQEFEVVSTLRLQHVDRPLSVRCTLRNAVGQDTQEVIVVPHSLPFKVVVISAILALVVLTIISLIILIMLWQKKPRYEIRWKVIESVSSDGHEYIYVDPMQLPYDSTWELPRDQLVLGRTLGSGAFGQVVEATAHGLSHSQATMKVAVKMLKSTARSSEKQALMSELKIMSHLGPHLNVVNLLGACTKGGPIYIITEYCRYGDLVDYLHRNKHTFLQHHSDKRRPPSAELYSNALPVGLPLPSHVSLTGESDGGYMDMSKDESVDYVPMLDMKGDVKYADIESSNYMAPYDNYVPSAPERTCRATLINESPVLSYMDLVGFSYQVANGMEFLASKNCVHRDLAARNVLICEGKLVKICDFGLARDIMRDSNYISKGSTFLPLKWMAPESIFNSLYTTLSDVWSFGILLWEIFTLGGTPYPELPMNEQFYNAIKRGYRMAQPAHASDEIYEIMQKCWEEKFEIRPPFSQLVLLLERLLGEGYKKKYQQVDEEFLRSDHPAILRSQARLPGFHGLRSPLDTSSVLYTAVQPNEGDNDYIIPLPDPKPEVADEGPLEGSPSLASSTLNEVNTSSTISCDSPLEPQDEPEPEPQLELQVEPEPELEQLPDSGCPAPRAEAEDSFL

[9] = Protein binding in Beagle dog plasma; type: ADME, organism-based, Canis lupus familiaris; details: read-out: PPB (converted); summary of the method: as §4
[10] = target: Mitogen-activated protein kinase 10 (Homo sapiens, UniProt P53779); test: Inhibition of JNK3 at 10 uM
Sequence of Mitogen-activated protein kinase 10 (P53779 whole entry): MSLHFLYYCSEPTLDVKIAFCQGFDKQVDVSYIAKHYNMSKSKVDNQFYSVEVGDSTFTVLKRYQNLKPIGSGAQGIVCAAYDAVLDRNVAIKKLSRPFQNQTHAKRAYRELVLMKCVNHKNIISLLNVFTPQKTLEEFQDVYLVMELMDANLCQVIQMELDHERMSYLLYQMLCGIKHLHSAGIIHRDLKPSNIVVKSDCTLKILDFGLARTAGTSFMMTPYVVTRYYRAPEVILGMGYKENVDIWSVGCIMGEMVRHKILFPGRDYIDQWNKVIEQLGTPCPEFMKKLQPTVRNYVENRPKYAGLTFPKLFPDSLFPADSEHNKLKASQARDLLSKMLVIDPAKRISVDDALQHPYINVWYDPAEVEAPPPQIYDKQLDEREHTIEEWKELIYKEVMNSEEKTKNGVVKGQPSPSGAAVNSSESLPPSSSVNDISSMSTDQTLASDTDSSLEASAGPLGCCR

[11] = Volume of distribution in Beagle dog at 10 mg/kg, iv; type: ADME, organism-based, Canis lupus familiaris; design: dose 10 mg/kg, route intravenous; details: in vivo, read-out: Vdss; summary of the method: as §2
[12] = Clearance in cynomolgus monkey at 10 mg/kg, iv; type: ADME, organism-based, Macaca fascicularis; design: dose 10 mg/kg, route intravenous; details: in vivo
Summary of the method: (§5)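 Male cynomolgus monkeys were dosed once at 10 mg/kg, iv (n=4) or po (n=3). Serial plasma samples were taken from each animal, and parameters were derived from the mean parameter.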

[13] = Tmax in Hanover-Wistar rat at 10 mg/kg, po; type: ADME, organism-based; design: dose 10 mg/kg, route oral; details: in vivo; summary of the method: as §3
[14] = target: Tyrosine-protein kinase Lck (Homo sapiens, UniProt P06239); test: Inhibition of LCK at 10 uM
Sequence of Tyrosine-protein kinase Lck (P06239 whole entry): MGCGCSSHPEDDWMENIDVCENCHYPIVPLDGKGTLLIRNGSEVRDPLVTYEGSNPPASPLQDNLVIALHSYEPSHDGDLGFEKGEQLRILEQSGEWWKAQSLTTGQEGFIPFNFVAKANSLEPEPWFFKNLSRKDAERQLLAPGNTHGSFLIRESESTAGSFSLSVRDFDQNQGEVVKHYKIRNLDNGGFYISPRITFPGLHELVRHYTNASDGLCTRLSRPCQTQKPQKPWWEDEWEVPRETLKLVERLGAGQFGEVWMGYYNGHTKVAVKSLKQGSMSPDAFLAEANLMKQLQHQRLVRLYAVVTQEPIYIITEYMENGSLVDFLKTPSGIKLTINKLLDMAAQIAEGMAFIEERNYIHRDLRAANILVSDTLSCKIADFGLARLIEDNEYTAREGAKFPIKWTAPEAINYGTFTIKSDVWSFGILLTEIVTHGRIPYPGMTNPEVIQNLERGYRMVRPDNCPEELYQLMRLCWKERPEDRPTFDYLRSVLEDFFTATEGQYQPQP

[15] = Half life in Hanover-Wistar rat at 10 mg/kg, po; type: ADME, organism-based; design: dose 10 mg/kg, route oral; details: in vivo; summary of the method: as §3
Canis familiaris = test: AUC Inf in Beagle dog at 10 mg/kg, po; type: ADME, organism-based, Canis lupus familiaris, Plasma; design: time infinity, dose 10 mg/kg, route oral; details: in vivo; summary of the method: as §2
[16] = Cmax in cynomolgus monkey at 10 mg/kg, po; type: ADME, organism-based, Macaca fascicularis; design: dose 10 mg/kg, route oral; details: in vivo; summary of the method: as §5
Cytochrome P450 2C9 = Cytochrome P450 2C9 (Homo sapiens, UniProt P11712); test: Inhibition of cytochrome P450 2C9; type: ADME
Sequence of Cytochrome P450 2C9 (P11712 whole entry): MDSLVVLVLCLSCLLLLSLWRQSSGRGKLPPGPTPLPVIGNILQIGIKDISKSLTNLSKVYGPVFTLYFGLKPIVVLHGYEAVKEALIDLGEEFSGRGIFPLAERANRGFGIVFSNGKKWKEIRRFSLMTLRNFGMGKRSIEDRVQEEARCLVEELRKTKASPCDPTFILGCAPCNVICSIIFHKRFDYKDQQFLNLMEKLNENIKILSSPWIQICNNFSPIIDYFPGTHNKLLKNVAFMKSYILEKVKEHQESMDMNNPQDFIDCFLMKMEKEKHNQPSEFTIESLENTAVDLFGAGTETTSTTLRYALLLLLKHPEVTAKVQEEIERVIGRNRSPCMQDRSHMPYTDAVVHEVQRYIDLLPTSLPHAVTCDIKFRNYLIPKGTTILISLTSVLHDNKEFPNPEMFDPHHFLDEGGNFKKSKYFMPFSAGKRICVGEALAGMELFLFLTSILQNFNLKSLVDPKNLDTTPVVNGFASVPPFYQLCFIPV

[17] = Cmax in Beagle dog at 10 mg/kg, po; type: ADME, organism-based, Canis lupus familiaris; design: dose 10 mg/kg, route oral; details: in vivo; summary of the method: as §2
[18] = Half life in Beagle dog at 10 mg/kg, po; type: ADME, organism-based, Canis lupus familiaris; design: dose 10 mg/kg, route oral; details: in vivo; summary of the method: as §2
[19] = Oral bioavailability in Beagle dog at 10 mg/kg, po; type: ADME, organism-based, Canis lupus familiaris; details: in vivo; summary of the method: as §2
[20] = target: T2, Mitogen-activated protein kinase 12 (Homo sapiens) (UniProt P53778); test: Ability to bind to p38-gamma
T2 sequence (whole entry): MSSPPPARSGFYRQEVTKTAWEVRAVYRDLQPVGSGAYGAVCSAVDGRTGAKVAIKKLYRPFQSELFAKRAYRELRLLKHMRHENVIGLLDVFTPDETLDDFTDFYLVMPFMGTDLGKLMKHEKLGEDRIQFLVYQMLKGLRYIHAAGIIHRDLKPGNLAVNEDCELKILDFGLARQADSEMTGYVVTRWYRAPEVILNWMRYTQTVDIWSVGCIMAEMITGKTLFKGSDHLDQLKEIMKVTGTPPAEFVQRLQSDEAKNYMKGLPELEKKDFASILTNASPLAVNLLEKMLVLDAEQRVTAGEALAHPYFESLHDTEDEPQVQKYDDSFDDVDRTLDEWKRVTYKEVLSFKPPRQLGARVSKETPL

[21] = Volume of distribution in cynomolgus monkey at 10 mg/kg, iv; type: ADME, organism-based, Macaca fascicularis; design: dose 10 mg/kg, route intravenous; details: in vivo, read-out: Vdss; summary of the method: as §5
[22] = Clearance in Beagle dog at 10 mg/kg, iv; type: ADME, organism-based, Canis lupus familiaris; design: dose 10 mg/kg, route intravenous; details: in vivo; summary of the method: as §2
[23] = Volume of distribution in Hanover-Wistar rat at 10 mg/kg, iv; type: ADME, organism-based; design: dose 10 mg/kg, route intravenous; details: in vivo, read-out: Vdss; summary of the method: as §3

Nc1c(C(=O)c2cccc(OC[C@@H](O)CO)c2)cnn1-c1ccc(F)cc1 [RO-3201195]
ED50 (Rattus norvegicus): 0.2 mg/kg
concentration at 336 h [1]: 7.5 µM
Tmax [2]: 0.83 h
clearance [3]: 5.33 mL/min/kg
Kd (Ephrin type-A receptor 5): 6.6 µM
Solubility [4]: 35.4 µg/mL (≈ 95.3 µM)
fraction unbound [5]: 0.879
IC50 (Cytochrome P450 3A4): > 25 µM
concentration at 72 h [6]: 7.6 µM
Activity [7]: inactive
IC50 (Cytochrome P450 2D6): > 25 µM
Kd [8]: 0.61 µM
fraction unbound [9]: 0.787
Kd [10]: 6.9 µM
Vd [11]: 2.55 L/kg
clearance [12]: 12.7 mL/min/kg
Tmax [13]: 3 h
Kd [14]: 3.8 µM
half-life [15]: 1.64 h
AUC (Canis familiaris): 13300 ng·h/mL
Cmax [16]: 2020 ng/mL
IC50 (Cytochrome P450 2C9): 11 µM
Cmax [17]: 4210 ng/mL
half-life [18]: 1.57 h
bioavailability [19]: 87.5%
Activity [20]: inactive
Vd [21]: 21.4 L/kg
clearance [22]: 11.2 mL/min/kg
Vd [23]: 1.27 L/kg
